Screens (PubChem BioAssay)
Sampled rows, rich in hits. Any-hit rate of the full collection: about 4.4%.
AI-2 QS mod = modulates the Vibrio harveyi AI-2 quorum sensing system; activity change, % at 7.5 µM; actives 0.4% (n = 300,000); Vibrio harveyi JMH597 AI-2 luminescence/OD600 ratio, 9 h; stronger effect = lower value; strain lacks LuxN and CqsS sensors; 0 = neutral-control median; in the data active = activity change below about -75%, passing the limit was not always enough; inconclusive = no clear call, values can overlap the other calls;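 also: luminescence divided by OD600 gain over 9 h not by final OD600 alone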
m5-HT2A agonist = agonists of mouse serotonin 5-HT2A receptor (HTR2A); CHO-K1 mHTR2A beta-arrestin complementation, luminescence; percent of 30 µM serotonin response; activation, % at 7.6 µM; actives 0.66% (n = 360,000); AID 624169;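 active = activation above a run cutoff, the mean activation of all tested compounds plus 3 SD, cut at about 14% in these data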;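 also: 0% = plate median of compound wells and 100% = 30 µM serotonin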
Target sequence (P35363 whole entry, looked up): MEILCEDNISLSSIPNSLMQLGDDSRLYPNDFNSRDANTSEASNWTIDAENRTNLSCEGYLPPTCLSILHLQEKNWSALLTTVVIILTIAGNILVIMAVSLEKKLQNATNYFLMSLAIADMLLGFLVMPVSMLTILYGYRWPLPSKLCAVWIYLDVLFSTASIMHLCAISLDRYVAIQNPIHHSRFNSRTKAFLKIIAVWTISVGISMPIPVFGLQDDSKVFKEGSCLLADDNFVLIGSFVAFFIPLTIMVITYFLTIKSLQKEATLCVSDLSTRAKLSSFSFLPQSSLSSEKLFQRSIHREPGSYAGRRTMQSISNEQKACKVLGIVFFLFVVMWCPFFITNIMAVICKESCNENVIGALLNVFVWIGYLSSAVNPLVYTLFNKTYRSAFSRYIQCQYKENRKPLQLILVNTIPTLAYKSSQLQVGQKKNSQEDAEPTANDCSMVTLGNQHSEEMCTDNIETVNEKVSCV
bovine MsrA act = activates bovine MsrA enzyme; activation, % at 10.6 µM; actives 0.3% (n = 360,000); purified bovine MsrA, absorbance read-out; in the data active = activation above about 7.5%;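 also: 0% = vehicle and 100% = reference activator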
MsrA inhibitor = inhibitors of bovine MsrA; purified bovine MsrA, absorbance read-out; inhibition, % at 15.5 µM; actives 0.75% (n = 360,000); AID 651718; in the data active = inhibition above about 4.5%;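 also: 0% = vehicle wells with enzyme and 100% = reference inhibitor wells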
AHR act = activates the human aryl hydrocarbon receptor | actives 2.5% (n = 320,000) | AHR-responsive luciferase reporter cells, luminescence | activation, % at 5 µM | P35869; in the data active = activation above about 47%;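 also: 0% = vehicle wells and 100% = reference agonist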
Tb MetRS inh = Trypanosoma brucei MetRS inhibition. actives 0.4% (n = 360,000). inhibition, % at 11.9 µM. purified T. brucei MetRS, ATP depletion, Kinase-Glo luminescence;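 active = inhibition above a per-plate cutoff of the control wells' mean inhibition plus 3 SD, cut at about 5.5% in these data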;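 also: 0% = DMSO wells median and 100% = median of wells with control inhibitor compound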
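technique = Kinase-Glo luminescence, ATP depletion format | system = purified MetRS (methionyl-tRNA synthetase) enzyme from Trypanosoma brucei | timing = 15 min preincubation, 2 h reaction, all 25 °C | evaluation = percent inhibition versus plate control medians | dosing = single dose, 11.9 µM final nominal, 0.9% final DMSO | also added = substrates ATP, L-methionine and bulk Escherichia coli tRNA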
JMH597 growth rt = retest Vibrio harveyi JMH597 growth inhibition. shares compounds with AI-2 QS mod. growth inhibition, % at 7.5 µM. actives 1% (n = 750). OD600 absorbance, 9 h; lacks LuxN and CqsS sensors;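 active = every replicate shows growth inhibition above 50%; inconclusive = at least half, but not all, replicates pass that cutoff; inactive = fewer than half of replicates pass it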
BB721 const-QS lum = retest counter-screen: BB721 constitutive quorum sensing luminescence decrease; Vibrio harveyi BB721 luminescence, 9 h; inhibition, % at 7.5 µM; actives 95% (n = 750); shares compounds with AI-2 QS mod;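 active = inhibition above about 80% in every replicate, not just on average, limit read from the data; inconclusive = at least half of replicates past the limit, but not all; inactive = fewer than half of replicates past the limit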
BB721 growth rt = retest Vibrio harveyi BB721 growth inhibition; shares compounds with AI-2 QS mod; OD600 absorbance, 9 h; growth inhibition, % at 7.5 µM; actives 3% (n = 750); AID 2728;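 active = every replicate shows growth inhibition above 50%; inconclusive = at least half but not all replicates above 50% inhibition; inactive = under half of replicates above 50% inhibition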
JMH597 AI-2 mod = Vibrio harveyi AI-2 signaling luminescence modulation – JMH597 strain, confirmation; shares compounds with AI-2 QS mod; inhibition, % at 7.5 µM; actives 97% (n = 750); AID 2736; Vibrio harveyi JMH597 AI-2 quorum sensing luminescence, 9 h; luxN and CqsS knockout, AI-2 only;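 active = every replicate shows more than 75% inhibition of signal versus neutral control wells; inconclusive = half to three quarters of replicates exceed 75% inhibition; inactive = fewer than half of replicates exceed 75% inhibition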
* = called active by the depositor.

How did CCNC(=O)N1CCN(c2ccc(N3CCN(Cc4ccccc4)[C@@H](C)C3)c(C)c2)[C@H](C)C1 do in these assays?
MsrA inhibitor: 0.6

How did CCN(CC)CCCNc1cc(C)c(C#N)c2nc3ccccc3n12 do in these assays?
m5-HT2A agonist: 1.4; bovine MsrA act: -4.2; MsrA inhibitor: 1.0; Tb MetRS inh: -0.4

How did O=C(CCc1ccccc1)Nc1ccc(S(=O)(=O)Nc2nccs2)cc1 do in these assays?
AI-2 QS mod: -84.7*; m5-HT2A agonist: 4.3; bovine MsrA act: -10.4; MsrA inhibitor: 1.7; AHR act: 7.8; Tb MetRS inh: -0.8; JMH597 growth rt: 17.8; BB721 const-QS lum: 89.2*; BB721 growth rt: 8.1; JMH597 AI-2 mod: 93.3*

Results for Cc1ccc(Cn2cc(-c3ccccc3)nn2)cc1 ?
AI-2 QS mod: -94.6*; m5-HT2A agonist: -4.2; bovine MsrA act: -1.8; MsrA inhibitor: -1.7; AHR act: 3.7; Tb MetRS inh: -0.1; JMH597 growth rt: -2.1; BB721 const-QS lum: 98.3*; BB721 growth rt: -3.8; JMH597 AI-2 mod: 98.8*

How did CN(C)S(=O)(=O)c1ccc(NC(=S)NC(=O)Cc2ccccc2)cc1 do in these assays?
AI-2 QS mod: -86.1*; m5-HT2A agonist: -2.1; bovine MsrA act: -4.1; MsrA inhibitor: -0.6; AHR act: 0.9; Tb MetRS inh: -0.9; JMH597 growth rt: -1.1; BB721 const-QS lum: 15.6; BB721 growth rt: -128.7; JMH597 AI-2 mod: 24.7

Results for CC1CCCCN1C(=O)C(=O)c1cn(CC(=O)N2CCCC2)c2ccccc12 (stereo not drawn) ?
AI-2 QS mod: 17.9; m5-HT2A agonist: -2.4; bovine MsrA act: -8.0; MsrA inhibitor: -0.1; AHR act: 6.8; Tb MetRS inh: -0.3

What do the screens show for `COC(=O)C1=C(C)N(Cc2ccc(C(F)(F)F)cc2)C(=NCc2ccc(OC)cc2)NC1c1ccccc1C(F)(F)F` (stereo not drawn)?
MsrA inhibitor: -2.2

Results for O=C(NCCCn1ccnc1)c1cc2c(s1)CCCCC2 ?
AI-2 QS mod: 9.2; m5-HT2A agonist: 0.3; bovine MsrA act: -2.0; MsrA inhibitor: 0.2; AHR act: 19.5; Tb MetRS inh: -0.2

How did CSc1ccc(C(=O)NCC2CCN(C(=O)C(=O)c3cc4ccccc4o3)CC2)cc1 do in these assays?
MsrA inhibitor: 1.8

How did COc1cc(OC)cc(-c2noc([C@@H]3O[C@H](CO)[C@H](O)[C@H](O)[C@H]3O)n2)c1 do in these assays?
m5-HT2A agonist: 12.5; bovine MsrA act: -2.2; MsrA inhibitor: -0.9; Tb MetRS inh: 0.3

How did Cc1ccc2nc(-c3ccc(N)cc3)sc2c1 do in these assays?
AI-2 QS mod: -7.7; m5-HT2A agonist: -3.8; bovine MsrA act: -4.9; MsrA inhibitor: -0.1; AHR act: -0.1; Tb MetRS inh: 0.1

How did Cc1nc(-c2cccnc2)sc1C(=O)Nc1cccc(C(F)(F)F)c1 do in these assays?
AI-2 QS mod: -85.6*; m5-HT2A agonist: -3.0; bovine MsrA act: -3.0; MsrA inhibitor: -1.3; AHR act: 17.9; Tb MetRS inh: 0.2; JMH597 growth rt: -15.3; BB721 const-QS lum: 85.4*; BB721 growth rt: 9.6; JMH597 AI-2 mod: 89.5*

How did Cc1cc(C(=O)N2CCC2(C)C(=O)Nc2cc(C(C)(C)C)nn2C)nn1C (stereo not drawn) do in these assays?
m5-HT2A agonist: 1.4; bovine MsrA act: -0.4; MsrA inhibitor: 1.0; Tb MetRS inh: 0.0

What do the screens show for `O=C(/C=C(\Nc1ccc(Cl)c(C(F)(F)F)c1)c1ccccc1)c1ccccc1`?
MsrA inhibitor: 0.0

Results for Cc1ccc(O)c(CNc2ccc(S(=O)(=O)Nc3nccs3)cc2)c1 ?
AI-2 QS mod: -89.1*; m5-HT2A agonist: -9.5; bovine MsrA act: -2.8; MsrA inhibitor: -1.0; AHR act: -0.3; Tb MetRS inh: 1.6; JMH597 growth rt: 19.3; BB721 const-QS lum: 93.3*; BB721 growth rt: 28.0; JMH597 AI-2 mod: 95.3*

What do the screens show for `CN(C)S(=O)(=O)c1ccc(C(=O)OCC(=O)c2ccc3c(c2)NC(=O)CO3)cc1`?
AI-2 QS mod: -94.6*; m5-HT2A agonist: 2.9; bovine MsrA act: -14.1; MsrA inhibitor: -1.1; AHR act: 2.4; Tb MetRS inh: -1.3; JMH597 growth rt: -10.3; BB721 const-QS lum: inconclusive; BB721 growth rt: -8.2; JMH597 AI-2 mod: 84.8*

What do the screens show for `CNc1nc(SCC(=O)Nc2ccc(Cl)c(Cl)c2)nc(N2CCOCC2)n1`?
AI-2 QS mod: inconclusive; m5-HT2A agonist: 5.5; bovine MsrA act: -2.3; MsrA inhibitor: -0.5; AHR act: 2.0; Tb MetRS inh: -0.3; JMH597 growth rt: -13.0; BB721 const-QS lum: -12.6; BB721 growth rt: -22.1; JMH597 AI-2 mod: -2.3

How did CC1(C)Cc2c(c(=S)nc(-c3ccccc3)n2CCOCCO)CO1 do in these assays?
AI-2 QS mod: 3.3; m5-HT2A agonist: 2.4; bovine MsrA act: 1.0; MsrA inhibitor: 0.6; AHR act: 0.2; Tb MetRS inh: -0.3

What do the screens show for `Cc1ccccc1-c1ccc(=O)n(CC(=O)Nc2ccc(S(=O)(=O)N(C)C)cc2)n1`?
AI-2 QS mod: -87.0*; m5-HT2A agonist: -2.2; bovine MsrA act: -3.0; MsrA inhibitor: -0.9; AHR act: 0.3; Tb MetRS inh: 1.4; JMH597 growth rt: 21.3; BB721 const-QS lum: 92.8*; BB721 growth rt: 7.0; JMH597 AI-2 mod: 96.5*

Results for O=C(COc1ccc(Cl)cc1)Nc1cc2c3c(c1)CC(=O)N3CCC2 ?
AI-2 QS mod: 17.3; m5-HT2A agonist: -4.1; bovine MsrA act: -2.6; MsrA inhibitor: 2.0; AHR act: 9.4; Tb MetRS inh: -0.3

What do the screens show for `c1ccc(CNc2nc(-c3cccnc3)cs2)cc1`?
AI-2 QS mod: -82.6*; m5-HT2A agonist: -1.2; bovine MsrA act: -3.6; MsrA inhibitor: 0.1; AHR act: 18.6; Tb MetRS inh: -0.4; JMH597 growth rt: 21.8; BB721 const-QS lum: 94.0*; BB721 growth rt: 12.1; JMH597 AI-2 mod: 96.5*
